# Laboratory results: ChEMBL document CHEMBL1629423, “Second generation analogs of rigid 6,7-spiro scaffolds targeting the bacterial ribosome” (Bioorg Med Chem Lett, 2010)
# Columns and labels:
# Bacterial 70S ribosome = assay: Binding affinity to Escherichia coli ribosome assessed as inhibition of transcription-translational activity by luciferase assay; format: subcellular
# Method in brief: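 Coupled in vitro transcription–translation run in E. coli extract. IC50 values are given in μM and averaged over three replicate experiments per compound (±15%).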
# Nucleic Acid = assay: Binding affinity to RNA by RNA fluorescence assay; format: nucleic-acid assay
# Method in brief: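 Decoding-site model RNA oligonucleotide carrying 2-aminopurine at the flexible adenine A1492. Binding is read as the rise in 2AP fluorescence emission. EC50 is the mean of three replicate experiments per compound (±10%), in μM.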
# Ribosome = assay: Binding affinity to ribosome in reticulocyte lysate assessed as inhibition of transcription-translational activity by luciferase assay; format: subcellular
# Method in brief: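 Eukaryotic counter-screen by coupled transcription/translation (TNT quick) in reticulocyte lysate. IC50 is the mean of three replicate experiments per compound (±15%), in μM.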
Structure (SMILES),IC50 (Bacterial 70S ribosome) [µM],EC50 (Nucleic Acid) [µM],IC50 (Ribosome) [µM]
N[C@@H]1C[C@H](N)[C@@]2(C[C@H](O)[C@H](O)CO2)[C@H](O)[C@H]1O,11.3,6.5,> 1000
N[C@@H]1C[C@H](N)[C@@]2(CC[C@@H](O)[C@@H](O)CO2)[C@H](O)[C@H]1O,168,141,160
N[C@@H]1C[C@H](N)[C@@]2(CC[C@H](O)[C@H](O)CO2)[C@H](O)[C@H]1O,118,74,130
N[C@@H]1C[C@H](N)[C@@]2(CCC=CCO2)[C@H](O)[C@H]1O,> 1000,8.4,> 1000
C=CCC(C)(C)CN[C@@H]1C[C@H](N)[C@@]2(CCC=CCO2)[C@H](O)[C@H]1O,429,63,> 1000
NCC[C@H](O)C(=O)N[C@@H]1C[C@H](N)[C@@]2(CC[C@H](O)[C@H](O)CO2)[C@H](O)[C@H]1O,186,6.9,> 1000
NCCCC[C@H](N)C(=O)N[C@@H]1C[C@H](N)[C@@]2(CC[C@H](O)[C@H](O)CO2)[C@H](O)[C@H]1O,98,12,> 1000
NC[C@@H]1O[C@H](O[C@H]2[C@@H](O)[C@H](O[C@@H]3[C@@H](O)[C@H](N)C[C@H](N)[C@H]3O[C@H]3O[C@H](CN)[C@@H](O)[C@H](O)[C@H]3N)O[C@@H]2CO)[C@H](N)[C@@H](O)[C@@H]1O [FRAMYCETIN],0.032,0.007,252
NC[C@H]1O[C@H](O[C@H]2[C@H](O)[C@@H](O)[C@H](N)C[C@@H]2N)[C@H](N)[C@@H](O)[C@@H]1O [NEAMINE],5,9.5,120
